From ChEMBL document CHEMBL3351507, “11H-Pyrido[3',2':4,5]pyrrolo[3,2-c]cinnoline and pyrido[3',2':4,5]pyrrolo[1,2-c][1,2,3]benzotriazine: two new ring systems with antitumor activity” (2014)
The source made the active and inactive calls. No cut-off for these calls is given here.

How the values were obtained:
CCRF-CEM [1] = assay: Resistance index, ratio of GI50 for human vinblastin-resistant CEM cells to GI50 for human CEM cells; assay type: functional
Outline: (§1)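 CEMVbl-100 (vinblastine-selected CEM) was grown in RPMI-1640 with 0.1 µg/mL vinblastine. LoVoDoxo was grown in HAM's F12 with 0.1 µg/mL doxorubicin; parental CEM and LoVo were grown without drug. Media had 10% FBS. 5x10^3 cells were seeded, preincubated 24 h at 37 °C, then exposed 72 h to compound (DMSO <1%). Read-out was MTT; GI50 came from dose-response curves of ≥3 experiments. RI = GI50 resistant / GI50 parental.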

CCRF-CEM [2] = assay: Cytotoxicity against human CEM cells assessed as growth inhibition after 72 hrs by MTT assay; assay type: functional
Outline: (§2)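 Cells were grown in medium with 10% heat-inactivated FBS plus penicillin/streptomycin: RPMI-1640 for Jurkat and CEM, DMEM for A-431, HAM's F12 for LoVo. The doxorubicin-resistant LoVo subclone was kept with 0.1 µg/mL doxorubicin. Cells were seeded at 5x10^3 per well and pre-incubated 24 h at 37 °C.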

CCRF-CEM [3] = assay: Cytotoxicity against human vinblastin-resistant CEM cells assessed as growth inhibition after 72 hrs by MTT assay; assay type: functional; outline: as §1
LoVo [4] = assay: Cytotoxicity against human LoVo cells assessed as growth inhibition after 72 hrs by MTT assay; assay type: functional; outline: as §2
LoVo [5] = assay: Resistance index, ratio of GI50 for human LoVo/DX cells to GI50 for human LoVo cells; assay type: functional; outline: as §1
[6] = Cytotoxicity against human LoVo/DX cells assessed as growth inhibition after 72 hrs by MTT assay; assay type: functional; outline: as §2
[7] = biological target: T1, DNA topoisomerase 1 (Homo sapiens) (UniProt P11387); assay: Inhibition of human DNA topoisomerase 1-mediated DNA single strand cleavage at 5 to 100 uM after 30 mins by agarose gel electrophoresis relative to untreated control
T1 sequence (whole entry): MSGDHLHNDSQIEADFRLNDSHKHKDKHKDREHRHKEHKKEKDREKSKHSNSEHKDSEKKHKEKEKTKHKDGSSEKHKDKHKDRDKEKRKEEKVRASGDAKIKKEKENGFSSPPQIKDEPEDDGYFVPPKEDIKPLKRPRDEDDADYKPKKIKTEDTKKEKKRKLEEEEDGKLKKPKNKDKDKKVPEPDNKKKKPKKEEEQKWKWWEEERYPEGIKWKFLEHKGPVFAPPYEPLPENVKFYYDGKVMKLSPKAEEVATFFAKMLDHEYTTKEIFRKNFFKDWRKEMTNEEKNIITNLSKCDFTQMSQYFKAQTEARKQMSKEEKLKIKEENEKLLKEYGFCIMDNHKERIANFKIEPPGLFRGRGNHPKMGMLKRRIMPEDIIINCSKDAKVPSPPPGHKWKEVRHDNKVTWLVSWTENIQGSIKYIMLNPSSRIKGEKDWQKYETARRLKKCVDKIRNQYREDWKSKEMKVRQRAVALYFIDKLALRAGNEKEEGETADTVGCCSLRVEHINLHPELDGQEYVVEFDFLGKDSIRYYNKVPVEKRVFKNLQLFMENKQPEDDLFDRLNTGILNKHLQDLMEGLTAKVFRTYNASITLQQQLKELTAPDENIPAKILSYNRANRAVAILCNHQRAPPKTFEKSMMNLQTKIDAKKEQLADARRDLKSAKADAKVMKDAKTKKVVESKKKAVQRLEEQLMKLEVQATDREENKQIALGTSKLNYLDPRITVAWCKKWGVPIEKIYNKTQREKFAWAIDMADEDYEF
Outline: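 Reactions were set up as for relaxation: human topoisomerase I, 0.250 µg pBR322, compound 5-100 µM, 37 °C for 30 min, stopped with SDS/proteinase K. Samples were run on 0.8% agarose containing 0.5 µg/mL ethidium bromide, then destained in water, so that cleaved/nicked DNA could be detected under UV.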

CC[C@]1(O)C[C@@H]2CN(CCc3c([nH]c4ccccc34)[C@@](C(=O)OC)(c3cc4c(cc3OC)N(C)[C@H]3[C@@](O)(C(=O)OC)[C@H](OC(C)=O)[C@]5(CC)C=CCN6CC[C@]43[C@@H]65)C2)C1 [VINBLASTINE]
Ratio (CCRF-CEM [1]): 525 | GI50 (CCRF-CEM [2]): 4 nM | GI50 (CCRF-CEM [3]): 210 nM

COc1cccc2c1C(=O)c1c(O)c3c(c(O)c1C2=O)C[C@@](O)(C(=O)CO)C[C@@H]3O[C@H]1C[C@H](N)[C@H](O)[C@H](C)O1 [DOXORUBICIN]
GI50 (LoVo [4]): 120 nM | Ratio (LoVo [5]): 112.5 | GI50 [6]: 13.5 µM

CC[C@@]1(O)C(=O)OCc2c1cc1n(c2=O)Cc2cc3ccccc3nc2-1
Activity [7]: Active
